Screening results: PubChem, several laboratories
SMARCA2 act – SMARCA2 (BRM) function activators, primary screen, cell-based, luminescence, high throughput. MG213 cells, MMTV-luciferase reporter, dexamethasone, overnight. activation, % at 9.1 µM. 370,000 compounds, 1% hits. AID 652017, 2013; in the data active = activation above about 7.8%;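 note: 0% = vehicle wells and 100% = reference activator wells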
Lipid droplet – inhibitors of hepatocyte lipid droplet formation, primary screen, imaging, high-throughput imaging, BODIPY stain | AML12 mouse hepatocytes, oleate lipid droplets | inhibition, % at 6.5 µM | 240,000 compounds, 0.4% hits | AID 1656, 2009;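 active = lipid droplet intensity inhibited by at least 50%, with more than 500 cells counted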
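Material – mouse AML12 hepatocyte cell line, fixed after treatment · Compound dosing – one dose, 6.5 µM compound · Times – compound with oleate, overnight · Measured by – Image-based BODIPY and DAPI two-channel analysis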
SR-BI DiI-HDL act – activators of SR-BI mediated DiI-HDL uptake, primary screen, ldlA[mSR-BI] CHO cells, DiI fluorescence; 320,000 compounds, 0.096% hits; 3 h; 100 = double the neutral-control signal; activation, % at 12.5 µM;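 active = mean replicate activation of at least 60% and every replicate at or above 60%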;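 note: 0% = median plate neutral-control signal and 100% = twice that signal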
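system = CHO ldlA[mSR-BI] cells, LDL receptor-null, SR-BI overexpressing | medium = Ham's F12 with 0.5% BSA, HEPES 25 mM, pH 7.4 | probe or stimulus = DiI-HDL 10 µg/mL | compound dosing = single-point compound dose | incubation = compound exposure 3 h, 37 °C | technique = DiI fluorescence, bottom read | read-out = cell-associated DiI fluorescence as measure of HDL uptake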
SR-BI HDL uptake – inhibitors of SR-BI mediated HDL lipid uptake, primary screen, ldlA[mSR-BI] cells, fluorescence, single point. inhibition, % at 12.5 µM. AID 488896, 2010. 320,000 compounds, 0.96% hits. ldlA[mSR-BI] CHO cells, DiI-HDL uptake fluorescence, 3 h. Scavenger receptor class B member 1 (Mus musculus), Q61009;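 active = mean replicate inhibition of at least 70% and a set share of replicates each scoring 70 or more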;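 note: 0% = median of neutral control wells and 100% = median of positive control wells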
AHR activator – AHR activators, primary screen, cell-based, luminescence, luciferase reporter, human | AHR-responsive luciferase reporter cells | activation, % at 5 µM | 320,000 compounds, 2.5% hits | AID 2796, 2010; in the data active = activation above about 47%;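 note: 0% = vehicle wells and 100% = reference agonist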
Yeast superoxide – reduction of superoxide in aged yeast, primary screen, HTS; S. cerevisiae aged cells, superoxide DHE fluorescence; active compounds read low; superoxide response (% of plate mean), % at 10 µM; 330,000 compounds, 0.18% hits;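 active = superoxide response under a set limit, about three screen SD below normal, cut at about 65% in these data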;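 note: yeast aged for seven days with compound at 30 °C before DHE staining; 100% = average MFI of all compound-treated wells on the plate with controls excluded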
Lipid drop inh – hepatocyte lipid droplet accumulation inhibitors, confirmation, imaging, AML12 mouse hepatocytes, single concentration, high-content; shares compounds with Lipid droplet; BODIPY lipid droplet imaging; droplets induced with 100 µM oleic acid; inhibition, % at 5.2 µM; 870 compounds, 65% hits; AID 463183, 2010;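 active = inhibition of lipid droplet metric at least 50%, with more than 300 cells in each of four replicates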;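 note: plate controls were DMSO with oleic acid for no effect and 5 µM Triacsin-C for full effect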
AML12 tox img – AML12 hepatocyte cytotoxicity, counter-screen for hepatic lipid droplet formation project, imaging, DAPI nuclear morphology imaging; shares compounds with Lipid droplet; AML12 mouse hepatocytes; active compounds read high; cells fed 100 µM oleate overnight; z-score at 5 µM; 870 compounds, 3% hits; in the data active = z-score above about 6.3;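 note: compound exposure lasted overnight at 37 °C before fixation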
AML12 tox conf – AML12 hepatocyte cytotoxicity, confirmation, cytotoxicity control for hepatic lipid droplet formation project, cell-based, single concentration; 530 tested, under 10 active; shares compounds with Lipid droplet; cytotoxicity, % at 50 µM; AML12 mouse hepatocyte viability, ATP luminescence; cells loaded with 100 µM oleic acid; AID 463219, 2010;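 active = cytotoxicity above 50% in each of four replicates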;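 note: compound exposure lasted overnight at 37 °C before the ATP read; 0% = DMSO-treated cells and 100% = wells with no cells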
Numbers without * were called inactive; / = no result shown. An excerpt weighted towards active compounds, which were near 4.3% of everything screened.

SMILES	SMARCA2 act	Lipid droplet	SR-BI DiI-HDL act	SR-BI HDL uptake	AHR activator	Yeast superoxide	Lipid drop inh	AML12 tox img	AML12 tox conf
Nc1cc(Nc2ccccc2)c2nonc2c1[N+](=O)[O-]	-3	101*	12	-12	-1	86	110*	0.69	3
CCOc1ccc(CCNC(=O)CCS(=O)(=O)c2ccc(C)cc2)cc1OCC	-1	102*	-6	6	1	98	95*	-0.82	8
CCCc1nc2ccccc2c(C(=O)OC(C)C(=O)NCc2ccc3c(c2)OCO3)c1CC (configuration not stated)	-2	84*	-25	25	5	120	103*	-0.11	-6
COC(=O)[C@]12C[C@H](CC(=O)NCCCN3CCCC3=O)C(=O)N(Cc3ccco3)C1=C[C@H](C(C)C)O[C@@H]2C1CC1	-2	/	/	/	/	/	/	/	/
CCN(CC)c1ccc(Nc2nc(N3CCOCC3)c3ccccc3n2)cc1	-6	-37	0	0	18	91	/	/	/
CN1C(=O)/C(=C/c2ccccc2OCc2ccc(C(=O)O)cc2)NC1=S	4	8	15	-15	0	79	/	/	/
CCN1/C(=C/c2ccc3cc(C)ccc3[n+]2CC)Sc2ccccc21	-7	-155	-62	62	-9	146	/	/	/
CN(C)CC(=O)N[C@H]1C[C@@H]2O[C@@H](CO)CC[C@@H]2O[C@@H]1CCc1ccc(C2=CCCCC2)cc1	-1	/	/	/	/	/	/	/	/
CCCCCN1CCCCC(NC(=O)c2ccc3ccccc3c2)C1=O (configuration not stated)	-2	/	/	/	/	/	/	/	/
CCOc1ccccc1NC(=O)N1CCCC1C(=O)Nc1ccc(-n2cnnn2)c(C)c1 (configuration not stated)	-1	74*	-33	33	0	100	97*	0.38	-4
CCSc1ccc(NC(=O)c2cccnc2)cc1	-3	/	-7	7	-1	100	/	/	/
COc1c([N+](=O)[O-])cc(C(=O)NNC(=O)c2ccc(C)cc2)cc1[N+](=O)[O-]	0	56*	-3	3	0	125	32	0.11	/
c1cc[n+](CCC[n+]2ccccc2)cc1	-1	56*	-1	1	1	89	35	-0.4	/
CCOc1cc(Br)c(CC(=O)NC2CCCCCC2)cc1OCC	-3	116*	-15	15	2	96	108*	0.016	9
C=CCNC(=S)Nc1cc(S(=O)(=O)N2CCOCC2)ccc1-n1cncn1	-2	119*	20	-20	0	105	-7	-0.26	/
COc1ccc(Br)cc1CNC(=O)CCCc1cn(C)c2ccccc12	-4	70*	-41	41	24	106	94*	-0.28	/
COc1cccc(Nc2nc(-c3ccccc3O)nc3ccccc23)c1	-2	/	-66	66	32	100	/	/	/
COc1ccc(OC)c(CNC(=O)CCCc2cn(C)c3ccccc23)c1	-3	82*	-17	17	71*	94	96*	0.28	/
O=C(Cc1c[nH]c2ccccc12)Nc1ccc(Nc2cccnc2)c(-c2cc(F)cc(F)c2)c1	2	/	/	/	/	/	/	/	/
